Data set [1] can be described thus: (§1) Selectivity index, ratio of CC50 for human KB cells to IC50 for amastigote stage of Leishmania donovani infected in mouse J774A.1 cells. It counts as functional. A digest of the protocol: (§2)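 SI = CC50 in KB cells (72 h MTT, nonlinear regression) divided by IC50 against intracellular amastigotes (72 h luciferase assay in infected macrophages, logit regression).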

The nature of data set [2]: Selectivity index, ratio of CC50 for african green monkey Vero cells to IC50 for chloroquine-sensitive Plasmodium falciparum 3D7. It counts as functional.
Data set [3] in a line: Cytotoxicity against african green monkey Vero cells after 72 hrs by MTT assay. The note with it: chlorocebus sabaeus. It counts as cell-based. A digest of the protocol:
(§3)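 Mammalian cells exposed to compound dilutions for 72 h; MTT used for detection (modified Mosmann method). CC50 derived by nonlinear regression.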

Data set [4] has as its system Plasmodium falciparum. Put plainly: Antimalarial activity against chloroquine-resistant Plasmodium falciparum K1 assessed as parasite growth inhibition after 72 hrs by MSF assay. It counts as functional, organism-based. To be noted: K1, 72 h. In a few lines: (§4)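 P. falciparum cultures in RPMI-1640-FBS; DMSO stock 5 mg/ml, test dilutions in culture medium; duplicate wells; 1.0% parasitized cell suspension at 0.8% parasitaemia; 37 °C, 5% CO2 in air, 72 h. Lysis buffer with SYBR Green I added, 1 h at 37 °C; fluorescence read at 485/530 nm excitation/emission as RFU. Chloroquine reference. IC50 in ng/mL.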

For data set [5], the system named is Plasmodium falciparum. In words: Antimalarial activity against chloroquine-sensitive Plasmodium falciparum 3D7 assessed as parasite growth inhibition after 72 hrs by MSF assay. It counts as functional, organism-based. To be noted: 3D7, 72 h. In a few lines: as §4
Data set [6] in a line: (§5) Cytotoxicity against human KB cells after 72 hrs by MTT assay. It counts as cell-based. The note with it: KB cells. A digest of the protocol:
as §3

In data set [7] the test system is Leishmania donovani. Put plainly: Antileishmanial activity against amastigote stage of Leishmania donovani infected in mouse J774A.1 cells assessed as intracellular parasite growth inhibition after 72 hrs by luciferase reporter gene assay. It counts as functional, organism-based. The note with it: J774.A1, 72 h. A digest of the protocol:
(§6)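 Macrophages seeded at 4 × 10³ cells/100 µL/well in RPMI-1640 with 10% fetal calf serum, 37 °C, CO₂. After 24 h, medium replaced with fresh medium containing stationary-phase promastigotes (4 × 10⁴/100 µL/well), which were phagocytosed and transformed to amastigotes. Compounds added at up to 7 concentrations starting from 40 µM, 72 h at 37 °C. Steady-Glo luciferase read as RLU versus untreated controls; IC50 by logit regression.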

For data set [8], the system named is Leishmania donovani. Put plainly: Antileishmanial activity against amastigote stage of Leishmania donovani infected in mouse J774A.1 cells assessed as intracellular parasite growth inhibition at 40 uM after 72 hrs by luciferase reporter gene assay. It counts as functional, organism-based. A digest of the protocol: as §6
On the technique in general: In a reporter assay the amount or activity of a reporter protein is the signal.

For data set [9], the system named is KB. The description is as §5. It counts as cell-based. The note with it: kb, 72 h. In a few lines:
as §3

Data set [10] relates to KB. Described as §1. It counts as functional. In a few lines: as §2

Converted amounts (≈) assume the structure as drawn. The source made the active and inactive calls. The rule behind the calls is not given here. A value given as a limit tells only on which side of the number the result lay.

The record followed here is ChEMBL document CHEMBL2311508, “A natural product inspired hybrid approach towards the synthesis of novel pentamidine based scaffolds as potential anti-parasitic agents” (Bioorg Med Chem Lett, 2013).

With `Cc1cc(NC2CC2)nc(Nc2ccc(OCCCCCOc3ccc(Nc4nc(C)cc(NC5CC5)n4)cc3)cc2)n1`, the results for the “Ratio CC50/IC50” value in data set [1] and in data set [2] were 6.38 and 89.6, respectively. The CC50 (commonly the concentration that lowers cell viability or growth by half) at 72 h in data set [3] stood at 0.56 µg/mL (≈ 0.964 µM); in data set [6] it was 2680 nM. The IC50 – broadly, the concentration that inhibits the measured activity by half – in the data set with Plasmodium falciparum [4] was 0.0113 µg/mL (≈ 0.0194 µM); in the data set with Plasmodium falciparum [5] it was 0.00625 µg/mL (≈ 0.0108 µM); in the data set on Leishmania donovani [7] it was 420 nM.

Turning to `COc1ccc(CNc2cc(C)nc(Nc3ccc(OCCCCCOc4ccc(Nc5nc(C)cc(NCc6ccc(OC)cc6)n5)cc4)cc3)n2)cc1`, the “Ratio CC50/IC50” value in data set [1] came out at 3.7; in [2], 288.28. In addition, the CC50 at 72 h in [3] amounted to 3.37 µg/mL (≈ 4.55 µM); in data set [6] it was 2110 nM. For the same compound, the figures for the half-inhibitory concentration (IC50) in the data set with Plasmodium falciparum [4], in the data set on Plasmodium falciparum [5] and with Leishmania donovani [7] were 0.0236 µg/mL (≈ 0.0319 µM), 0.0117 µg/mL (≈ 0.0158 µM) and 570 nM, respectively.

With `COc1ccc(C(=O)/C=C/c2ccc(OCCCCCOc3ccc(C=O)cc3)cc2)cc1OC`, the “Ratio CC50/IC50” value in data set [1] came out at 0.49. For the same compound, the midpoint of cytotoxicity in data set [6], the CC50 at 72 h, lay at 13900 nM. Besides, in the data set on Leishmania donovani [7], the IC50 amounted to 28400 nM.

As for `Cc1cc(N2CCN(c3ccccc3)CC2)nc(Nc2ccc(OCCCCCOc3ccc(Nc4nc(C)cc(N5CCN(c6ccccc6)CC5)n4)cc3)cc2)n1`, the “Ratio CC50/IC50” value is listed as greater than 232 in data set [1] and 1688 in data set [2]. Besides, the CC50 at 72 h in [3] was 100 µg/mL (≈ 126 µM); in data set [6] it was greater than 400000 nM. For the same compound, the values for the IC50 with Plasmodium falciparum [4], in the data set on Plasmodium falciparum [5] and in the data set on Leishmania donovani [7] were 0.0531 µg/mL (≈ 0.0671 µM), 0.0592 µg/mL (≈ 0.0749 µM) and 1720 nM, respectively.

For `COc1ccc(C(=O)/C=C/c2ccc(OCCCCCOc3ccc(/C=C/C(=O)c4ccc(OC)c(OC)c4)cc3)cc2)cc1OC`, the “growth inhibition (GI)” value in the data set with Leishmania donovani [8] was “inactive”.

Regarding “SODIUM ANTIMONY GLUCONATE [listing 1 of 2 here]”, the CC50 with KB [9] amounted to 398 µg/mL.

Turning to `O=Cc1ccc(OCCCCCOc2ccc(/C=C/C(=O)c3ccc(Br)cc3)cc2)cc1`, the “growth inhibition (GI)” value with Leishmania donovani [8] is “inactive”.

In the case of `Cc1cc(NC2CCCC2)nc(Nc2ccc(OCCCCCOc3ccc(Nc4nc(C)cc(NC5CCCC5)n4)cc3)cc2)n1`, the “Ratio CC50/IC50” value in data set [1] came out at 1.11; in [2], 57.71. Moreover, the CC50 at 72 h came out at 18.1 µg/mL (≈ 28.4 µM) in data set [3] and 1690 nM in data set [6]. Further, the IC50 was 0.313 µg/mL (≈ 0.492 µM) with Plasmodium falciparum [5] and 1530 nM with Leishmania donovani [7].

As to `O=C(/C=C/c1ccc(OCCCCCOc2ccc(/C=C/C(=O)c3ccccc3)cc2)cc1)c1ccccc1`, the “Ratio CC50/IC50” value in data set [1] is greater than 242.42. In addition, in data set [6], the CC50 at 72 h is greater than 400000 nM. Besides, the IC50 in the data set on Leishmania donovani [7] turned out to be 1650 nM.

`N=C(N)c1ccc(OCCCCCOc2ccc(C(=N)N)cc2)cc1` [PENTAMIDINE]: in [1], the “Ratio CC50/IC50” value is recorded as 2.58. The midpoint of cytotoxicity in data set [6], the CC50 at 72 h, lay at 52700 nM. Further, the IC50 in the data set with Leishmania donovani [7] stood at 20400 nM.

For `CCCCCCCCCCCCCCCCOP(=O)([O-])OCC[N+](C)(C)C` [MILTEFOSINE], in [1], the “Ratio CC50/IC50” value amounted to 0.25.

Turning to `Cc1cc(N2CCOCC2)nc(Nc2ccc(OCCCCCOc3ccc(Nc4nc(C)cc(N5CCOCC5)n4)cc3)cc2)n1`, the “Ratio CC50/IC50” value in [1] stood at 4.67; in [2], 7.82. Moreover, the CC50 at 72 h stood at 2.06 µg/mL (≈ 3.21 µM) in data set [3] and 5510 nM in data set [6]. For the same compound, the IC50 with Plasmodium falciparum [5] was found to be 0.264 µg/mL (≈ 0.412 µM); in the data set on Leishmania donovani [7] it was 1180 nM.

Consider `Cc1cc(NCc2ccc(F)cc2)nc(Nc2ccc(OCCCCCOc3ccc(Nc4nc(C)cc(NCc5ccc(F)cc5)n4)cc3)cc2)n1`, for which the “Ratio CC50/IC50” value amounted to 6.16 in data set [1] and 1051.51 in [2]. In addition, the CC50 at 72 h worked out at 41.4 µg/mL (≈ 57.8 µM) in [3] and 8680 nM in [6]. Further, the figures for the concentration for half-maximal inhibition (IC50) in the data set on Plasmodium falciparum [4], with Plasmodium falciparum [5] and with Leishmania donovani [7] were 0.358 µg/mL (≈ 0.5 µM), 0.0394 µg/mL (≈ 0.055 µM) and 1410 nM, respectively.

For “SODIUM ANTIMONY GLUCONATE [listing 2 of 2 here]”, the Ratio CC50/IC50 in the data set on KB [10] amounted to 5.53.

As for `CCN(CC)CCCC(C)Nc1ccnc2cc(Cl)ccc12` (stereo not drawn) [CHLOROQUINE], in data set [3], the CC50 at 72 h turned out to be 75 µg/mL (≈ 234 µM).

On to `Nc1nc(-c2ccccc2)cc(-c2ccc(OCCCCCOc3ccc(-c4cc(-c5ccccc5)nc(N)n4)cc3)cc2)n1`, for which the “Ratio CC50/IC50” value in data set [1] is recorded as greater than 242.42. Besides, in data set [6], the CC50 at 72 h is greater than 400000 nM. The IC50 in the data set on Leishmania donovani [7] is 960 nM.

In the case of `CCN1CCN(c2cc(C)nc(Nc3ccc(OCCCCCOc4ccc(Nc5nc(C)cc(N6CCN(CC)CC6)n5)cc4)cc3)n2)CC1`, the results for the “Ratio CC50/IC50” value in data set [1] and in data set [2] were 12.17 and 157.9, respectively. For the same compound, the values for the CC50 at 72 h in data set [3] and in [6] were 7.13 µg/mL (≈ 10.3 µM) and 3650 nM, respectively. Moreover, the results for the IC50 in the data set with Plasmodium falciparum [4], in the data set on Plasmodium falciparum [5] and in the data set on Leishmania donovani [7] were 0.0221 µg/mL (≈ 0.0318 µM), 0.0451 µg/mL (≈ 0.065 µM) and 300 nM, respectively.

Consider `Cc1cc(N2CCN(C)CC2)nc(Nc2ccc(OCCCCCOc3ccc(Nc4nc(C)cc(N5CCN(C)CC5)n4)cc3)cc2)n1`, for which the “Ratio CC50/IC50” value was 3.62 in data set [1] and 43.97 in data set [2]. The half-maximal cytotoxic concentration (CC50) at 72 h in data set [3] was 10.8 µg/mL (≈ 16.2 µM); in data set [6] it was 2930 nM. The IC50 worked out at 0.245 µg/mL (≈ 0.367 µM) in the data set on Plasmodium falciparum [5] and 810 nM in the data set with Leishmania donovani [7].

Turning to `Cc1cc(NCc2ccccc2)nc(Nc2ccc(OCCCCCOc3ccc(Nc4nc(C)cc(NCc5ccccc5)n4)cc3)cc2)n1`, the “Ratio CC50/IC50” value is 15.6 in data set [1] and 429.15 in [2]. Also, the figures for the CC50 at 72 h in data set [3] and in data set [6] were 22.1 µg/mL (≈ 32.4 µM) and 26000 nM, respectively. In addition, the values for the IC50 in the data set with Plasmodium falciparum [4], with Plasmodium falciparum [5] and with Leishmania donovani [7] were 0.383 µg/mL (≈ 0.562 µM), 0.0514 µg/mL (≈ 0.0756 µM) and 1670 nM, respectively.
